Measured values as given in EPA's CvTdb concentration-time database.

How the values were obtained:
[1] = system: Rat; experiment: concentration in plasma after dosing
[2] = system: human; experiment: concentration in blood after dosing; negative times count back from the end of exposure; settings: dosed: trichloroethylene, inhalation
Summary of the method: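 Concentration-versus-time or amount-versus-time points were compiled from published in vivo toxicokinetic studies and from two structured collections. The studies were found by PubMed searching, classifier screening and manual review. Points were mostly digitised from plot screenshots with WebPlotDigitizer, otherwise copied from tables, and kept in the reported units. Dose, route, subject details and medium were curated by hand from each paper, and sampling and analytical methods follow each source and were often unreported.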

[3] = system: Mouse; experiment: concentration in plasma after dosing; settings: dosed: 2,4-Dichlorophenoxyacetic acid, Male, B6C3F1

O=S(=O)([O-])C(F)(F)C(F)(F)C(F)(F)C(F)(F)C(F)(F)C(F)(F)F.[K+] [Perfluorohexane-1-sulphonic acid – potassium salt]
concentration in plasma [ng/mL], [1], dosed: Perfluorohexane-1-sulphonic acid – potassium salt, oral, Male, F344
Settings	0.25 h	1 h	3 h	6 h	12 h	24 h	192 h	528 h	864 h	1200 h
4 mg/kg	9900	23300	23900	31000	30800	27400	16200	11300	2510	7070
16 mg/kg	–	73500	–	–	–	–	–	–	–	–

c1ccncc1 [Pyridine]
concentration in plasma [ng/mL], [1], dosed: Pyridine
Settings	iv	oral
0.05 h, 5 mg/kg, Male, F344	5520	–
0.25 h, 5 mg/kg, Male, F344	2430	–
0.25 h, 10 mg/kg, Male, F344	4140	–
0.5 h, 5 mg/kg, Male, F344	3550	2630
0.5 h, 25 mg/kg, Male, F344	–	16500
1 h, 5 mg/kg, Male, F344	–	2900
1 h, 25 mg/kg, Female, Harlan Sprague-Dawley	–	18800
2 h, 5 mg/kg, Male, F344	2390	2920
2 h, 10 mg/kg, Male, F344	185	–
2 h, 25 mg/kg, Female, Harlan Sprague-Dawley	–	15700
2 min, 10 mg/kg, Male, F344	4390	716
4 h, 5 mg/kg, Male, F344	2090	2610
4 h, 25 mg/kg, Male, F344	–	15000
5 min, 5 mg/kg, Male, F344	–	1700
5 min, 10 mg/kg, Male, F344	2280	–
5 min, 25 mg/kg, Male, F344	–	5570
6 h, 5 mg/kg, Male, F344	1640	1550
6 h, 25 mg/kg, Male, F344	–	15300
8 h, 5 mg/kg, Male, F344	1620	1070
8 h, 25 mg/kg, Female, Harlan Sprague-Dawley	–	15400
9 h, 5 mg/kg, Male, F344	–	1280
10 min, 10 mg/kg, Male, F344	–	3820
11 h, 5 mg/kg, Male, F344	–	659
14 h, 25 mg/kg, Female, Harlan Sprague-Dawley	–	10000
20 h, 25 mg/kg, Male, F344	–	2910
20 min, 10 mg/kg, Female, Harlan Sprague-Dawley	–	2720
20 min, 10 mg/kg, Male, F344	3160	–
24 h, 25 mg/kg, Male, F344	–	1640
40 h, 100 mg/kg, Male, F344	–	11600
40 min, 10 mg/kg, Female, Harlan Sprague-Dawley	–	2560
50 min, 10 mg/kg, Male, F344	3220	–

OCC(Cl)(Cl)Cl [trichloroethanol (free)]
[2], 100 ppm, duration: 4 hr, person
Settings	concentration in blood [ng/mL]
0.2566 h	2040
0.515 h	2000
1.032 h	1910
1.986 h	1740
3.954 h	1400
5.921 h	1180
7.947 h	1070
9.954 h	944
11.96 h	896
13.99 h	727
15.97 h	577
18 h	459

[2], 100 ppm, duration: 4 hr, person, during exposure
Settings	concentration in blood [ng/mL]
-5 s	2030
-3.524 h	172
-2.99 h	481
-2.021 h	1060
-0.9915 h	1570

O=C(O)COc1ccc(Cl)cc1Cl [2,4-Dichlorophenoxyacetic acid]
concentration in plasma [ng/mL], [3]
Settings	1.0 mg/kg	2.0 mg/kg	5.2 mg/kg
0.25 h, iv	6980	–	–
0.25 h, oral	1210	5300	16000
0.5 h, oral	3030	3480	16800
1 h, iv	2730	–	–
2 h, oral	486	2900	16000
2.5 h, iv	951	–	–
2.5 min, iv	7580	–	–
2.5 min, oral	2070	3200	–
3 h, oral	470	1950	12800
4 h, iv	1200	–	–
4 h, oral	164	–	6840
5 min, iv	7190	–	–
5 min, oral	3130	5970	11300
6 h, iv	235	–	–
6 h, oral	123	390	1250
8 h, oral	120	–	–
10 h, oral	–	–	459
10 min, iv	7290	–	–
10 min, oral	1360	5500	–

[1], dosed: 2,4-Dichlorophenoxyacetic acid, Male, Sprague-Dawley
Settings	concentration in plasma [ng/mL]
0.25 h, 2.0 mg/kg, iv	12200
0.25 h, 7.0 mg/kg, oral	9670
0.5 h, 2.0 mg/kg, iv	7630
0.5 h, 7.0 mg/kg, oral	4670
0.75 h, 2.0 mg/kg, iv	4750
2 h, 2.0 mg/kg, iv	376
2 h, 7.0 mg/kg, oral	6510
2.5 h, 2.0 mg/kg, iv	2040
2.5 min, 2.0 mg/kg, iv	24800
2.5 min, 7.0 mg/kg, oral	9340
3 h, 2.0 mg/kg, iv	863
3 h, 7.0 mg/kg, oral	3570
3.5 h, 2.0 mg/kg, iv	858
4 h, 2.0 mg/kg, iv	482
4 h, 7.0 mg/kg, oral	7740
5 h, 7.0 mg/kg, oral	4720
6 h, 7.0 mg/kg, oral	472
10 min, 2.0 mg/kg, iv	14100
10 min, 7.0 mg/kg, oral	12500

OCC(Cl)(Cl)Cl [trichloroethanol]
concentration in blood [mg/kg], [2], duration: 2 hr - 20 min
Settings	0 h	0.5 h	1 h	1.5 h	2 h	21 h
1348 mg	2.8	2.7	2.6	2.5	2.4	0.8
1681 mg	3	3.3	3.3	3.2	3.1	1
3907 mg	3.9	4.5	4.2	4.4	4.4	1.6

[2]
Settings	concentration in blood
-1.833 h, 1348 mg, duration: 2 hr - 20 min, during exposure	0.8 mg/kg
-1.833 h, 1681 mg, duration: 2 hr - 20 min, during exposure	0.7 mg/kg
-1.833 h, 3907 mg, duration: 2 hr - 20 min, during exposure	1.4 mg/kg
-1 h, 1348 mg, duration: 2 hr - 20 min, during exposure	1.3 mg/kg
-1 h, 1681 mg, duration: 2 hr - 20 min, during exposure	1.9 mg/kg
-1 h, 3907 mg, duration: 2 hr - 20 min, during exposure	2.2 mg/kg
-0.5 h, 1348 mg, duration: 2 hr - 20 min, during exposure	2.2 mg/kg
-0.5 h, 1681 mg, duration: 2 hr - 20 min, during exposure	2.1 mg/kg
-0.5 h, 3907 mg, duration: 2 hr - 20 min, during exposure	3.1 mg/kg
0 h, 100 ppm, duration: 6 hr, female	4110 ng/mL
18 h, 100 ppm, duration: 6 hr, female	2420 ng/mL
24 h, 100 ppm, duration: 6 hr, female	5640 ng/mL
42 h, 100 ppm, duration: 6 hr, female	2510 ng/mL
48 h, 100 ppm, duration: 6 hr, female	5750 ng/mL
66 h, 100 ppm, duration: 6 hr, female	3180 ng/mL
72 h, 100 ppm, duration: 6 hr, female	9060 ng/mL
90 h, 100 ppm, duration: 6 hr, female	5590 ng/mL
96 h, 100 ppm, duration: 6 hr, female	9010 ng/mL

Settings	concentration in blood [ng/mL]
[2], -6 h, 100 ppm, duration: 6 hr, female, during exposure	212
